# From article PMC5330449 (ACS sustainable chemistry & engineering, 2015)
# Read-outs that look alike come from different tables or passages of the source. Marks after values point to notes of the source that are not given here.
# Key:
# [1] = tested on: Raw 264.7 cells; test: Cytotoxicity, resazurin metabolic conversion, Raw 264.7; format: cell-based, mouse; conditions: for EC50: read-out: EC50, 50% decrease in cell viability
# In short: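 Mouse Raw 264.7 macrophages were kept in IMDM with 10% non-inactivated FBS and penicillin/streptomycin at 37 °C, 5% CO2. After 24 h attachment, cells received test compound at 1–5000 µM in full medium for 24 h. Resazurin (10% v/v) was added for the last 1 h, and resorufin absorbance was read at 570/600 nm relative to untreated cells. EC50 was fitted by non-linear least squares to a logistic model, from three independent experiments in triplicate.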
# [2] = tested on: HaCaT cells; test: Cytotoxicity, resazurin metabolic conversion, HaCaT; format: cell-based, human
# In short: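 HaCaT keratinocytes were grown in high-glucose DMEM with 4 mM glutamine, 10% heat-inactivated FBS and penicillin/streptomycin at 37 °C under 5% CO2. After 24 h attachment in 96-well plates, cells were exposed for 24 h to test compound (1–5000 µM) in full medium. Resazurin (10% v/v) was present for the final 2 h. Absorbance was read at 570/600 nm and normalised to untreated cells. EC50 came from a logistic least-squares fit of three independent experiments run in triplicate.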
# [3] = Thermogravimetric analysis; format: physicochemical; conditions: TGA onset, nitrogen atmosphere, 10 °C.min^-1
# [4] = Water solubility from saturated aqueous solution, UV quantification; format: physicochemical; conditions: 25 °C, pure water; for solubility at 72 h: water, thermodynamic from solid
# [5] = DPPH radical scavenging assay; conditions: for DPPH radical scavenging (antioxidant) activity, in words: 30, 90 and 120 minutes of exposure to DPPH; for DPPH scavenging IC50: tested up to 1 mg.mL^-1, IC50 impossible to determine
# In short: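 DPPH (250 µL of 0.91 mmol/L in methanol) was combined with 20–80 µL of a test compound stock and made up to 4 mL with methanol. Samples stood in the dark at room temperature for 30, 90 and 120 min before absorbance was read at 517 nm. Controls were DPPH without compound and ascorbic acid as positive control. Activity = (A0−A1)/A0×100, and IC50 came from scavenging-versus-concentration fits, in triplicate.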
# [6] = tested on: Raw 264.7 macrophages stimulated with LPS; test: Inhibition of LPS-induced NO production in macrophages; format: cell-based, mouse; conditions: 100 μM and 50 μM, pre-treated 1 hour, LPS 1 μg.mL^-1
# [7] = 25 °C; ref Queimada et al. 39; cited from earlier work
# [8] = tested on: Vibrio fischeri; test: Standard Microtox liquid-phase assay; format: cell-based, Vibrio fischeri (strain NRRL B-11177); conditions: for EC50, luminescence inhibition: 30 min of exposure, 15 °C, Passino's classification; for Ecotoxicity rank among the cholinium-based salts: EC50 in mmol.L^-1, Figure 2
# In short: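 Vibrio fischeri NRRL B-11177 was tested by the standard 81.9% liquid-phase protocol at 15 °C. Aqueous dilutions (0–81.9 wt% of stock) were used, with stock concentration corrected for water content by Karl Fischer titration. Luminescence was read after 5, 15 and 30 min and compared with a blank. EC50 and 95% confidence intervals were fitted to a logistic equation by non-linear least squares.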
# [9] = cited from earlier work
# [10] = Raw 264.7, 24 hours of exposure
# [11] = read-out: EC50, 50% decrease in cell viability, 24 hours of exposure
# [12] = Homo sapiens, 24 h, read-out: EC50, 50% decrease in cell viability
compound,measurement,setting,value
"O=C(O)c1cc(O)c(O)c(O)c1 [[Chol][Gal], (2-hydroxyethyl) trimethylammonium 3,4,5-trihydroxybenzoate]",EC50,[1]; [10],836 µM
same,EC50,[2]; [11],304 µM
"C[N+](C)(C)CCO.C[N+](C)(C)CCO.O=c1oc2c(O)c([O-])cc3c(=O)oc4c(O)c([O-])cc1c4c23 [[Chol]2[Ell], di((2-hydroxyethyl)trimethylammonium) 3,8-dihydroxy-5,10-dioxo-5,10-dihydrochromeno[5,4,3-cde]chromene-2,7-bis(olate)]",Temperature of decomposition (Td),[3],265 ºC
same,Temperature of decomposition (Td),[3]; listed as [Chol]2 [Ell],265.0 ºC
same,Water solubility ± std,[4],622.97 ± 36.98 mM
same,"DPPH radical scavenging (antioxidant) activity, in words",[5],highest antioxidant activity
same,Cell viability at maximum concentration achieved,"[1]; 125 µM, Raw 264.7",not observed a decrease in the cell viability
same,Cell viability at maximum concentration achieved,[2]; 125 µM,not observed a decrease in the cell viability
same,Effect on LPS-induced NO production,[6],significantly inhibit the LPS-induced NO increase
"COc1cc(C(=O)[O-])cc(OC)c1O.C[N+](C)(C)CCO [[Chol][Syr], (2-hydroxyethyl) trimethylammonium 4-hydroxy-3,5-dimethoxybenzoate]",Temperature of decomposition (Td),[3],178.9 ºC
same,Water solubility ± std,[4],2793.71 ± 17.98 mM
"O=c1oc2c(O)c(O)cc3c(=O)oc4c(O)c(O)cc1c4c23 [ellagic acid, reference compound]",Temperature of decomposition (Td),[3],472.6 ºC
same,Water solubility ± std,[7],1.26E-02 ± 3.31E-04 ^b mmol.L^-1
"COc1cc(C(=O)O)ccc1O [vanillic acid, reference compound]",Temperature of decomposition (Td),[3],233.7 ºC
"O=C(O)c1ccccc1O [salicylic acid, reference compound]",Temperature of decomposition (Td),[3],183.9 ºC
same,DPPH scavenging IC50,[5],> 1000 µg/mL
"O=C(O)/C=C/c1ccc(O)c(O)c1 [[Chol][Caf], (2-hydroxyethyl) trimethylammonium (E)-3-(3,4-dihydroxyphenyl)acrylate]",EC50,[1]; [10],2340 µM
same,EC50,[2]; [11],1790 µM
"C[N+](C)(C)CCO.O=C([O-])c1cc(O)c(O)c(O)c1 [[Chol][Gal], (2-hydroxyethyl) trimethylammonium 3,4,5-trihydroxybenzoate]",Temperature of decomposition (Td),[3],185.3 ºC
same,Water solubility ± std,[4],2402.27 ± 6.09 mM
same,"EC50, luminescence inhibition",[8],> 1000 µg/mL
same,Ecotoxicity rank among the cholinium-based salts,[8],less toxic
same,Effect on LPS-induced NO production,[6],neither [Chol][Gal] nor gallic acid decrease the LPS-induced NO production
"O=C(O)c1cc(O)c(O)c(O)c1 [gallic acid, 3,4,5-trihydroxybenzoic acid, reference compound]",Temperature of decomposition (Td),[3],262.5 ºC
same,solubility at 72 h,[4],71.3 ± 2.7 mM
same,EC50,"[1]; Mus musculus, RAW264.7, 24 h",591 µM
same,EC50,[2]; [12],267 µM
same,Effect on LPS-induced NO production,[6],neither [Chol][Gal] nor gallic acid decrease the LPS-induced NO production
"C[N+](C)(C)CCO.O=C([O-])c1ccccc1O [[Chol][Sal], (2-hydroxyethyl) trimethylammonium 2-hydroxybenzoate, reference compound]",Temperature of decomposition (Td),[3],226.0 ºC
same,Water solubility ± std,[4],Completely miscible
same,DPPH scavenging IC50,[5],> 1000 µg/mL
same,Ecotoxicity rank among the cholinium-based salts,[8],most toxic
"C[N+](C)(C)CCO.O=C([O-])/C=C/c1ccc(O)c(O)c1 [[Chol][Caf], (2-hydroxyethyl) trimethylammonium (E)-3-(3,4-dihydroxyphenyl)acrylate]",Effect on LPS-induced NO production,[6],significantly inhibit the LPS-induced NO increase
"C[N+](C)(C)CCO.[Cl-] [cholinium chloride, Cholinium chloride]",Decomposition temperature,[9],circa 305 ºC
"COc1cc(C(=O)[O-])ccc1O.C[N+](C)(C)CCO [[Chol][Van], (2-hydroxyethyl) trimethylammonium 4-hydroxy-3-methoxybenzoate]",Temperature of decomposition (Td),[3],186.8 ºC
same,"DPPH radical scavenging (antioxidant) activity, in words",[5],significantly higher DPPH radical scavenging activity than vanillic acid
same,"EC50, luminescence inhibition",[8],> 1000 µg/mL
"O=C(O)/C=C/c1ccc(O)c(O)c1 [caffeic acid, reference compound]",solubility at 72 h,[4],3.84 ± 0.04 mM
same,EC50,"[1]; Mus musculus, RAW264.7, 24 h",2000 µM
same,EC50,[2]; [12],1800 µM
